Measured values taken from ChEMBL document CHEMBL4184338, “In Vitro and In Vivo Demonstration of Human-Ovarian-Cancer Necrosis through a Water-Soluble and Near-Infrared-Absorbing Chlorin” (J Med Chem, 2018).
≈ marks a conversion by molar mass, not a printed value. Calls of active or inactive are those of the source. The rule behind the calls is not given here.

How the values were obtained:
[1] = Induction of singlet oxygen generation in methanol at 3 uM in presence of light by DPBF-based chemical trapping method; assay type: functional
[2] = Solubility in 25% aqueous ethanolic medium at 25 degC after 24 hrs by UV-VIS spectrometric method; assay type: physicochemical
[3] = Drug uptake in human SKOV3 cells at 20 uM after 1 hr in presence of 200 J/cm'2 light by Hoechst 33342 staining-based confocal microscopic method; assay type: ADME, cell-based; conditions: sk-ov-3, 1 h
Procedure, shortened: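 SKOV-3 cells on chambered glass slides incubated with 20 μM compound for 1 h. Rinsed with PBS, stained with Hoechst 33342 (1 μg/mL), imaged by confocal microscopy.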

[4] = Drug uptake in mitochondria of human SKOV3 cells at 20 uM after 1 hr in presence of 200 J/cm'2 light by MitoTracker Red probe/Hoechst 33342 staining-based confocal microscopic method; assay type: ADME; conditions: sk-ov-3, 1 h
SK-OV-3 [5] = test: Phototoxicity against human SKOV3 cells assessed as decrease in cell viability after 24 hrs in presence of 200 J/cm'2 light by MTT assay; assay type: functional, cell-based
Procedure, shortened: (§1)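 Cell lines given varied compound concentrations, then irradiated (600-750 nm source, 200 J/cm2 at 50 mW/cm2) or kept dark. Viability by MTT at 24 h after treatment; IC50 from the dose-response. Three independent experiments averaged.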

IMR-32 = test: Phototoxicity against human IMR32 cells assessed as decrease in cell viability after 24 hrs in presence of 200 J/cm'2 light by MTT assay; assay type: functional, cell-based; conditions: IMR-32, light or radiation study; procedure, shortened: as §1
MCF7 = test: Phototoxicity against human MCF7 cells assessed as decrease in cell viability after 24 hrs in presence of 200 J/cm'2 light by MTT assay; assay type: functional, cell-based; conditions: MCF7, light or radiation study; procedure, shortened: as §1
MDA-MB-231 = test: Phototoxicity against human MDA-MB-231 cells assessed as decrease in cell viability after 24 hrs in presence of 200 J/cm'2 light by MTT assay; assay type: functional, cell-based; conditions: MDA-MB-231, light or radiation study; procedure, shortened: as §1
[6] = Dark toxicity in human SKOV3 cells assessed as alteration in cell morphology by phase-contrast microscopic method; assay type: cell-based; conditions: sk-ov-3
Procedure, shortened: (§2)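 SKOV-3 cells given compound, kept dark or irradiated (200 J/cm2, 50 mW/cm2). Morphology examined by phase-contrast microscopy (100X).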

SK-OV-3 [7] = test: Phototoxicity in human SKOV3 cells assessed as alteration in cell morphology in presence of 200 J/cm'2 light by phase-contrast microscopic method; assay type: functional, cell-based; procedure, shortened: as §2
SK-OV-3 [8] = test: Cell cycle arrest in human SKOV3 cells assessed as accumulation at sub-G1 phase at 20 uM after 12 hrs in presence of 200 J/cm'2 light by propidium iodide staining-based flow cytometric method (reference value: 7%); assay type: functional
SK-OV-3 [9] = test: Cell cycle arrest in human SKOV3 cells assessed as accumulation at sub-G1 phase at 20 uM after 24 hrs in presence of 200 J/cm'2 light by propidium iodide staining-based flow cytometric method (reference value: 7%); assay type: functional
SK-OV-3 [10] = test: Induction of necrosis in human SKOV3 cells at 20 uM in presence of 200 J/cm'2 light by propidium iodide staining-based flow cytometric method (reference value: 7.45%); assay type: functional
Procedure, shortened: (§3)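 Unfixed SKOV-3 cells given 20 μM compound, with or without light (600-720 nm, 200 J/cm2). Harvested, PBS-washed, stained with propidium iodide (10 μg/mL) for 20 min. PI-positive membrane-damaged fraction measured by flow cytometry.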

[11] = Photostability of compound; assay type: physicochemical
SK-OV-3 [12] = test: Induction of reactive oxygen species formation in human SKOV3 cells at 20 uM in presence of 200 J/cm'2 light by CM-H2DCFDA probe-based confocal microscopic method; assay type: functional, cell-based
SK-OV-3 [13] = test: Induction of reactive oxygen species formation in human SKOV3 cells at 20 uM in presence of 200 J/cm'2 light by CM-H2DCFDA probe-based flow cytometric method (reference value: <1%); assay type: functional
Homo sapiens [14] = organism: Homo sapiens; test: Disruption of F-actin organization in human SKOV3 cells at 20 uM in presence of 200 J/cm'2 light by TRITC labeled phalloidin/DAPI staining-based confocal microscopic method; assay type: cell-based
Procedure, shortened: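 SKOV-3 cells on coverslips: untreated, 20 μM compound in the dark, or 20 μM compound plus irradiation (600-720 nm, 200 J/cm2). Fixed in 4% paraformaldehyde/PBS, permeabilised with 0.1% Triton X-100, stained with TRITC-phalloidin (1:50, 1 h). DAPI counterstain, confocal imaging.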

SK-OV-3 [15] = test: Disruption of mitochondrial membrane potential in human SKOV3 cells at 20 uM in presence of 200 J/cm'2 light by MitoTracker Red probe/Hoechst 33342 staining-based confocal microscopic method; assay type: functional, cell-based
Procedure, shortened: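 Control SKOV-3 cells and cells after photodynamic treatment (20 μM compound, 600-720 nm, 200 J/cm2) loaded with 200 nM MitoTracker Red CMXRos, 30 min at 37 °C. Formaldehyde-fixed, nuclear counterstain, confocal microscopy.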

SK-OV-3 [16] = test: Antitumor activity against human SKOV3 cells xenografted in FoxN1 nude mouse assessed as decrease in tumor volume at 20 mg/kg, iv measured up to day 14 in presence of 100 J/cm'2 light; assay type: functional, organism-based
Procedure, shortened: (§4)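 3-4 million SKOV-3 cells injected subcutaneously into the flank of 6-8 week old FoxN1 nude mice (20-25 g). At tumour volumes of about 100-150 mm3, randomised into four groups of six: untreated, light only, compound only, and compound plus light. Compound given iv at 20 mg/Kg in physiological saline. Irradiation 24 h later at 100 J/cm2, 100 mW/cm2, 600-750 nm source, under ip ketamine (60 mg/Kg)/xylazine (8 mg/Kg). Tumour volume by calipers, V=LW2/2, followed over two weeks. Tissues processed for H&E histology.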

SK-OV-3 [17] = test: Antitumor activity against human SKOV3 cells xenografted in FoxN1 nude mouse assessed as disappearance of scar at site of tumor at 20 mg/kg, iv measured up to day 14 in presence of 100 J/cm'2 light; assay type: functional, organism-based; procedure, shortened: as §4
SK-OV-3 [18] = test: Antitumor activity against human SKOV3 cells xenografted in FoxN1 nude mouse assessed as elimination of neoplastic cells in tumor at 20 mg/kg, iv measured on day 14 in presence of 100 J/cm'2 light by hematoxylin-and-eosin staining-based assay; assay type: functional, organism-based; procedure, shortened: as §4
Mus musculus [19] = test: Toxicity in FoxN1 nude mouse xenografted with human SKOV3 cells assessed as effect on skin around peritumoral area at 20 mg/kg, iv measured up to day 14 in presence of 100 J/cm'2 light; assay type: organism-based; conditions: in vivo; procedure, shortened: as §4
[20] = Drug uptake in neoplastic tumor of FoxN1 nude mouse xenografted with human SKOV3 cells at 20 mg/kg administered intratumorally measured at 12 hrs by fluorescence microscopic method; assay type: ADME, organism-based, Neoplasm; conditions: in vivo, other
Procedure, shortened: (§5)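 Compound injected intratumorally into SKOV-3 xenograft-bearing nude mice. Tumours biopsied 12 h after administration, then sectioned. Sections DAPI-counterstained and examined for red compound fluorescence by fluorescence microscopy.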

[21] = Drug uptake in stromal cells of FoxN1 nude mouse xenografted with human SKOV3 cells at 20 mg/kg administered intratumorally measured at 12 hrs by fluorescence microscopic method; assay type: ADME, organism-based; conditions: in vivo, other; procedure, shortened: as §5
[22] = Drug uptake in fibrous tissue cells of FoxN1 nude mouse xenografted with human SKOV3 cells at 20 mg/kg administered intratumorally measured at 12 hrs by fluorescence microscopic method; assay type: ADME, organism-based; conditions: in vivo, other; procedure, shortened: as §5
Mus musculus [23] = test: Toxicity in FoxN1 nude mouse xenografted with human SKOV3 cells assessed as effect on liver morphology at 20 mg/kg, iv measured on day 14 in presence of 100 J/cm'2 light by hematoxylin-and-eosin staining-based assay; assay type: organism-based; conditions: in vivo; procedure, shortened: as §4
Mus musculus [24] = test: Toxicity in FoxN1 nude mouse xenografted with human SKOV3 cells assessed as effect on kidney morphology at 20 mg/kg, iv measured on day 14 in presence of 100 J/cm'2 light by hematoxylin-and-eosin staining-based assay; assay type: organism-based; conditions: in vivo; procedure, shortened: as §4
Mus musculus [25] = test: Toxicity in FoxN1 nude mouse xenografted with human SKOV3 cells assessed as effect on spleen morphology at 20 mg/kg, iv measured on day 14 in presence of 100 J/cm'2 light by hematoxylin-and-eosin staining-based assay; assay type: organism-based; conditions: in vivo; procedure, shortened: as §4
Mus musculus [26] = test: Toxicity in FoxN1 nude mouse xenografted with human SKOV3 cells assessed as effect on heart morphology at 20 mg/kg, iv measured on day 14 in presence of 100 J/cm'2 light by hematoxylin-and-eosin staining-based assay; assay type: organism-based; conditions: in vivo; procedure, shortened: as §4
Mus musculus [27] = test: Toxicity in FoxN1 nude mouse xenografted with human SKOV3 cells assessed as effect on lung morphology at 20 mg/kg, iv measured on day 14 in presence of 100 J/cm'2 light by hematoxylin-and-eosin staining-based assay; assay type: organism-based; conditions: in vivo; procedure, shortened: as §4
SK-OV-3 [28] = test: Induction of reactive oxygen species formation in human SKOV3 cells at 20 uM in absence of light by CM-H2DCFDA probe-based confocal microscopic method; assay type: cell-based; conditions: sk-ov-3, 20 µM
SK-OV-3 [29] = test: Cell cycle arrest in human SKOV3 cells assessed as accumulation at sub-G1 phase at 20 uM after 12 hrs in absence of light by propidium iodide staining-based flow cytometric method (reference value: 2.2%); conditions: sk-ov-3, 12 h
SK-OV-3 [30] = test: Induction of necrosis in human SKOV3 cells at 20 uM in absence of light by propidium iodide staining-based flow cytometric method (reference value: 7.03%); assay type: cell-based; conditions: sk-ov-3, 20 µM; procedure, shortened: as §3
Homo sapiens [31] = organism: Homo sapiens; test: Binding affinity to F-actin in human SKOV3 cells at 20 uM after 1 hr in presence of 200 J/cm'2 light by TRITC labeled phalloidin/DAPI staining-based confocal microscopic method

Compound: Oc1ccc(-c2c3nc(c(-c4ccc(O)c(O)c4)c4ccc([nH]4)c(-c4ccc(O)c(O)c4)c4nc(c(-c5ccc(O)c(O)c5)c5ccc2[nH]5)CC4)C=C3)cc1O
- Activity [1]: 80%
- solubility at 24 h [2]: 3640 µM (≈ 2710 µg/mL)
- Drug uptake [3]: Active
- Drug uptake [4]: Active
- Activity (SK-OV-3 [5]): Dose-dependent effect
- IC50 (SK-OV-3 [5]; SK-OV-3, light or radiation study): 11.2 µM
- IC50 (IMR-32): 3.5 µM
- IC50 (MCF7): 4.4 µM
- IC50 (MDA-MB-231): 6.1 µM
- Activity [6]: Non-Toxic
- Activity (SK-OV-3 [7]): Active
- Activity (SK-OV-3 [8]): 59.6%
- Activity (SK-OV-3 [9]): 76.7%
- Activity (SK-OV-3 [10]): 79.48%
- Stability [11]: Stable
- Activity (SK-OV-3 [12]): Active
- Activity (SK-OV-3 [13]): 73%
- Activity (Homo sapiens [14]): Active
- Activity (SK-OV-3 [15]): Active
- Activity (SK-OV-3 [16]): Active
- Activity (SK-OV-3 [17]): Active
- Activity (SK-OV-3 [18]): Active
- Activity (Mus musculus [19]): Non-Toxic
- Drug uptake [20]: Active
- Drug uptake [21]: Not Active
- Drug uptake [22]: Not Active
- Activity (Mus musculus [23]): Non-Toxic
- Activity (Mus musculus [24]): Non-Toxic
- Activity (Mus musculus [25]): Non-Toxic
- Activity (Mus musculus [26]): Non-Toxic
- Activity (Mus musculus [27]): Non-Toxic
- Activity (SK-OV-3 [28]): Non-Toxic
- Activity (SK-OV-3 [29]): 1%
- Activity (SK-OV-3 [30]): 8.98%
- Activity (Homo sapiens [31]): Active

Compound: Oc1cccc(-c2c3nc(c(-c4cccc(O)c4)c4ccc([nH]4)c(-c4cccc(O)c4)c4nc(c(-c5cccc(O)c5)c5ccc2[nH]5)CC4)C=C3)c1 [TEMOPORFIN]
- solubility at 24 h [2]: 600 µM (≈ 408 µg/mL)
